# Data published in ChEMBL document CHEMBL4665841, “Rapid Solid-Phase Construction of Serine Hydrolase Probes Results in Selective Activity-Based Probes for Acyl Protein Thioesterases-1/2” (J Med Chem, 2020).
# Active and inactive are the calls of the source. The calls are words filed in the database; no cut-off is given here.
# Assays:
# Mus musculus = organism: Mus musculus; assay: Selectivity ratio of apparent IC50 for inhibition of FP-Rh binding to ABHD6 in mouse brain cytosolic fraction to apparent IC50 for inhibition of FP-Rh binding to APT-1/2 in mouse brain membrane fraction; type: cell membranes
# In short: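 Ratio of apparent IC50 values from competitive ABPP in mouse brain fractions (1 mg/mL). Each IC50 came from a 1 h inhibitor preincubation over six 1:3-diluted concentrations, then 1 h FP-rhodamine. 12% SDS-PAGE and in-gel fluorescence; band intensity normalized to uninhibited control, then fitted to a dose-response curve.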
# [1] = molecular target: T1, Acyl-protein thioesterase 1/2 (Mus musculus) (UniProt P97823+Q9WTL7); assay: Inhibition of FP-Rh binding to APT-1/2 in mouse brain membrane fraction preincubated for 1 hr followed by FP-Rh addition and measured after 1 hr by SDS-PAGE analysis; type: cell membranes; settings: time 2.0 hrs
# In short: (§1)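 Apparent IC50 by competitive ABPP. Mouse brain cytosolic or membrane fraction (1 mg/mL) preincubated 1 h at RT with six inhibitor concentrations (1:3 serial dilution from top 30 μM or 370 nM; 100x DMSO stock), then FP-rhodamine 1 h. 12% SDS-PAGE, fluorescence at 532/568 nm. Band intensities normalized to uninhibited FP-Rh control (100%); IC50 fitted from dose-response curve.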
# [2] = molecular target: T2, Monoacylglycerol lipase ABHD6 (Mus musculus, UniProt Q8R2Y0); assay: Inhibition of FP-Rh binding to ABHD6 in mouse brain cytosolic fraction preincubated for 1 hr followed by FP-Rh addition and measured after 1 hr by SDS-PAGE analysis; type: tissue-based; in short: as §1
# T2 sequence (Q8R2Y0 whole entry): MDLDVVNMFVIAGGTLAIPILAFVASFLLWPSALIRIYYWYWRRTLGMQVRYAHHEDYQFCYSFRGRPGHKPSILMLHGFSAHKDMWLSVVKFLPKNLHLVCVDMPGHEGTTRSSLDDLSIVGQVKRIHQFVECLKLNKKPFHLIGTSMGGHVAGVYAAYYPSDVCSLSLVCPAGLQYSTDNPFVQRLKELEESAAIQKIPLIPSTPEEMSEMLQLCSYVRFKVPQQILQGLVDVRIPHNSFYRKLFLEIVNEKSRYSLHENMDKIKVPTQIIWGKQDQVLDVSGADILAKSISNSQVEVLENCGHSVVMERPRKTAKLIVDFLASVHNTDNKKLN
# [3] = molecular target: Acyl-protein thioesterase 1/2 (Mus musculus, UniProt P97823+Q9WTL7); assay: (§2) Inhibition of FP-Rh binding to APT-1/2 in mouse brain cytosolic fraction preincubated for 1 hr followed by FP-Rh addition and measured after 1 hr by SDS-PAGE analysis; type: tissue-based; in short: as §1
# [4] = molecular target: T1, Acyl-protein thioesterase 1/2 (Mus musculus); assay: Inhibition of APT-1/2 in mouse brain cytosolic fraction at 1 uM preincubated for 1 hr followed by TAMRA-Lys(biotin)-NH-propyne addition and measured after 1 hr click chemistry labelling based Western blot analysis; type: tissue-based; settings: time 2.0 hrs
# In short: (§3)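 Cytosolic or membrane mouse brain fraction (1 mg/mL) treated 1 h with 1 μM probe (100x DMSO stock) or DMSO. Click with TAMRA-Lys(biotin)-NHpropyne tag, THPTA, CuSO4, ascorbate, 1 h RT. Two cold-acetone precipitations, redissolved in PBS/2% SDS, diluted to 0.4% SDS, streptavidin pull-down 1 h at 25 °C. Gel fluorescence scanned, then blotted with anti-APT-1 or anti-APT-2 (0.5 μg/mL) overnight, HRP anti-rabbit, chemiluminescence.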
# [5] = molecular target: T1, Acyl-protein thioesterase 1/2 (Mus musculus); assay: Inhibition of APT-1/2 in mouse brain membrane fraction at 1 uM preincubated for 1 hr followed by TAMRA-Lys(biotin)-NH-propyne addition and measured after 1 hr click chemistry labelling based Western blot analysis; type: cell membranes; settings: time 2.0 hrs; in short: as §3
# [6] = molecular target: Acyl-protein thioesterase 1/2 (Homo sapiens) (UniProt O75608+O95372); assay: Inhibition of FP-Rh binding to APT-1/2 in human A-431 cells at 1 uM preincubated for 2 hrs followed by compound washout and subsequent FP-Rh addition and measured after 1 hr by SDS-PAGE analysis
# [7] = molecular target: T1, Acyl-protein thioesterase 1/2 (Mus musculus); assay: Inhibition of APT-1/2 in mouse brain membrane fraction at 0.1 to 1 uM preincubated for 1 hr followed by TAMRA-alkyne addition and measured after 1 hr by SDS-PAGE analysis based click chemistry labelling method; type: cell membranes; settings: dose microM 0.1-1, time 2.0 hrs
# In short: (§4)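 Mouse brain cytosolic or membrane fraction (1 mg/mL; membrane pellet from 100,000 g spin, in 20 mM HEPES, 2 mM DTT, pH 7.2) incubated 1 h with probe added from 100x DMSO stock. CuAAC click with TAMRA-alkyne, THPTA, sodium ascorbate and CuSO4 for 1 h at room temperature; boiled in sample buffer, 12% SDS-PAGE, in-gel fluorescence.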
# [8] = molecular target: T1, Acyl-protein thioesterase 1/2 (Mus musculus); assay: Inhibition of APT-1/2 in mouse brain cytosolic fraction at 0.1 to 1 uM preincubated for 1 hr followed by TAMRA-alkyne addition and measured after 1 hr by SDS-PAGE analysis based click chemistry labelling method; type: tissue-based; settings: dose microM 0.1-1, time 2.0 hrs; in short: as §4
# [9] = molecular target: T1, Acyl-protein thioesterase 1/2 (Mus musculus); assay: as §2; type: tissue-based; settings: time 2.0 hrs; in short: as §1
# T1 sequence (P97823 whole entry, looked up): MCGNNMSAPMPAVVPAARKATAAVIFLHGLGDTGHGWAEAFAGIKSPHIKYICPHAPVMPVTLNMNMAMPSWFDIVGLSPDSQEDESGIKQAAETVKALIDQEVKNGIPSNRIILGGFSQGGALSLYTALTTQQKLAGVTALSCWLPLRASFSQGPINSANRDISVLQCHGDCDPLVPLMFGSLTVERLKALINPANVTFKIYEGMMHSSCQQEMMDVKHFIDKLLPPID
# T1 sequence (Q9WTL7 whole entry, looked up): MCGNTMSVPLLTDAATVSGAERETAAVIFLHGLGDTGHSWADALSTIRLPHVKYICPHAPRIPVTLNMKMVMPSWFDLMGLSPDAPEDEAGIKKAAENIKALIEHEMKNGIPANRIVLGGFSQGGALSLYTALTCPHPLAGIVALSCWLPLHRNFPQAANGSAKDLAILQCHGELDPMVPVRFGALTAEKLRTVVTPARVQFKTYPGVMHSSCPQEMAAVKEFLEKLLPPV
# Chain of Acyl-protein thioesterase 1/2 (Homo sapiens) (O75608 whole entry, looked up): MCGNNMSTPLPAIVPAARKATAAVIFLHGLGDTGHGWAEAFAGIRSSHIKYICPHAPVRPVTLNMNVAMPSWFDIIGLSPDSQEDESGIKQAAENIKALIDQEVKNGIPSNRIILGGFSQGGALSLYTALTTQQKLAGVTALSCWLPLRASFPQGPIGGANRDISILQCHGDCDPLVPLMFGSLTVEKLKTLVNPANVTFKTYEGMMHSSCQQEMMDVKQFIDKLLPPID
# Chain of Acyl-protein thioesterase 1/2 (Homo sapiens) (O95372 whole entry, looked up): as the sequence (Q9WTL7 whole entry, looked up) above, with N154A, T193S counted along it
smiles,measurement,setting,value
[N-]=[N+]=NCCCC[C@H](NC(=O)CCCCCNC(=O)[C@H](Cc1ccccc1)NC(=O)C1CCN(C(=O)n2ccnn2)CC1)C(N)=O,Ratio IC50,Mus musculus,> 65
same,inhibition,[1],Active
same,IC50,[2],> 30 µM
same,IC50(app),[3],0.46 µM
[N-]=[N+]=NCCCC[C@H](NC(=O)CCCCCNC(=O)c1ccc(CN2CCN(C(=O)n3ccnn3)CC2)cc1)C(N)=O,inhibition,[4],Active
same,inhibition,[5],Active
same,Ratio IC50,Mus musculus,250
same,inhibition,[6],Active
same,inhibition,[7],Active
same,inhibition,[1],Active
same,inhibition,[8],Active
same,IC50,[2],7.4 µM
same,IC50(app),[3],0.0279 µM
[N-]=[N+]=NCCCC[C@H](NC(=O)CCCCCNC(=O)c1ccc(CN2CCN(C(=O)ON3C(=O)CCC3=O)CC2)cc1)C(N)=O,inhibition,[1],Active
same,inhibition,[9],Active
[N-]=[N+]=NCCCC[C@H](NC(=O)CCCCCNC(=O)CN(Cc1ccccc1)C(=O)C1CCN(C(=O)n2ccnn2)CC1)C(N)=O,inhibition,[4],Active
same,inhibition,[5],Active
same,Ratio IC50,Mus musculus,> 2500
same,inhibition,[6],Active
same,inhibition,[7],Active
same,inhibition,[1],Active
same,inhibition,[8],Active
same,IC50,[2],> 30 µM
same,IC50(app),[3],0.0118 µM
[N-]=[N+]=NCCCC[C@H](NC(=O)CCCCCNC(=O)CN(Cc1ccccc1)C(=O)C1CCN(C(=O)ON2C(=O)CCC2=O)CC1)C(N)=O,inhibition,[1],Active
same,inhibition,[9],Active
